# Laboratory results as given in ChEMBL document CHEMBL1123036, “Synthesis and antiallergic activities of 1,3-oxazolo[4,5-h]quinolines” (J Med Chem, 1985).
# pIC50: −log10 of the molar value.
# Legend:
# [1] = species on record: Rattus norvegicus; experiment: In vitro ability to inhibit antigen-induced release of histamine (AIR) from rat mast cells; histamine release was assayed by a radioenzymatic method; assay type: functional, cell-based
# In short: (§1)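 Rat peritoneal cells were collected by lavage and contained 5–10% mast cells. Histamine was measured by a radioenzymatic method instead of fluorometry, because some test agents fluoresce. Samples were incubated with [¹⁴C]methyl-S-adenosylmethionine and histamine-N-methyltransferase prepared from rat kidneys.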
# [2] = test system: Rattus norvegicus; experiment: Ability to inhibit passive cutaneous anaphylaxis in rat, when […] injected perorally; assay type: functional; settings: route oral
# In short: (§2)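 Rat passive cutaneous anaphylaxis: the read-out was inhibition of IgE-mediated cutaneous wheal formation after antigen challenge. Compounds were given by the route and dose stated on the line.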
# [3] = test system: Rattus norvegicus; experiment: Ability to inhibit passive cutaneous anaphylaxis in rat, when compound was injected intraperitoneally.; assay type: functional; settings: ip; in short: as §2
# [4] = test system: Rattus norvegicus; experiment: Percentage inhibition against passive cutaneous anaphylaxis after injecting 10 mg/kg intraperitoneally in rat; assay type: functional; settings: route intraperitoneal; for inhibition in vivo at 10 mg/kg: Rattus norvegicus, ip; in short: as §2
# [5] = test system: Rattus norvegicus; experiment: Percentage inhibition against passive cutaneous anaphylaxis after injecting 10 mg/kg perorally in rat; assay type: functional; settings: route oral; in short: as §2
# [6] = test system: Rattus norvegicus; experiment: Percentage inhibition of 30 mg/kg compound against antigen-induced release of histamine (AIR) from rat mast cells; assay type: functional
# [7] = species on record: Rattus norvegicus; experiment: In vitro ability to inhibit antigen-induced release of histamine (AIR) from rat mast cells; assay type: functional, cell-based; in short: as §1
# [8] = species on record: Rattus norvegicus; experiment: (§3) In vitro ability to inhibit antigen-induced release of histamine (AIR) from rat peritoneal mast cells; assay type: functional
# In short: (§4)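 Peritoneal cells collected from rats by lavage, containing 5–10% mast cells. Antigen-induced histamine release was quantified radioenzymatically rather than fluorometrically: samples were incubated with [¹⁴C]methyl-S-adenosylmethionine and histamine-N-methyltransferase prepared from rat kidneys.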
# [9] = species on record: Rattus norvegicus; experiment: Percentage inhibition against passive cutaneous anaphylaxis in rat, when injected perorally; assay type: functional
# In short: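 Rat passive cutaneous anaphylaxis, an IgE-mediated cutaneous wheal formation model; compounds given orally before antigen challenge; read-out is percent inhibition of wheal formation.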
# [10] = species on record: Rattus norvegicus; experiment: as §3; assay type: functional, cell-based; in short: as §4
# [11] = species on record: Rattus norvegicus; experiment: Ability to inhibit passive cutaneous anaphylaxis in rat, when compound was injected perorally.; assay type: functional; in short: as §2
# [12] = test system: Rattus norvegicus; experiment: Percentage inhibition against passive cutaneous anaphylaxis after injecting 125 mg/kg perorally in rat; assay type: functional; settings: route oral; in short: as §2
# [13] = test system: Rattus norvegicus; experiment: Percentage inhibition against passive cutaneous anaphylaxis after injecting 25 mg/kg perorally in rat; assay type: functional; settings: route oral; in short: as §2
# [14] = test system: Rattus norvegicus; experiment: Ability to inhibit passive cutaneous anaphylaxis in rat, when compound was injected intraperitoneally; assay type: functional; settings: ip; in short: as §2
# [15] = species on record: Rattus norvegicus; experiment: Ability to inhibit passive cutaneous anaphylaxis in rat, when compound was injected perorally; assay type: functional; in short: as §2
# [16] = species on record: Rattus norvegicus; experiment: In vitro ability to inhibit antigen-induced release of histamine (AIR) from rat peritoneal mast cells.; assay type: functional; in short: as §1
# [17] = species on record: Rattus norvegicus; experiment: In vitro ability to inhibit antigen-induced release of histamine (AIR) from rat peritoneal mast cells; the compound was tested at a concentration of 50 uM.; assay type: functional, cell-based
# [18] = species on record: Rattus norvegicus; experiment: Ability to inhibit anaphylactically induced release of histamine (AIR) from rat peritoneal mast cells; assay type: functional, cell-based; in short: as §4
# [19] = test system: Rattus norvegicus; experiment: Percentage inhibition against passive cutaneous anaphylaxis in rat, when injected intraperitoneally; assay type: functional; in short: as §2
smiles,measurement,setting,value
COC(=O)c1nc2cc(Cl)c3cccnc3c2o1 [QUAZOLAST],pIC50,[1],6.52
same,ED50,[2],0.5 mg/kg
same,ED50,[3],0.1 mg/kg
same,inhibition in vivo at 10 mg/kg,[4],100%
Clc1cc2nc(-c3ccccc3)oc2c2ncccc12,inhibition in vivo at 10 mg/kg,[5],3%
same,inhibition in vivo at 30 mg/kg,[6],< 30%
O=C(O)c1nc2cc(Cl)c3cccnc3c2o1,inhibition in vivo at 10 mg/kg,[4],47%
O=C([O-])c1cc(=O)c2c(OCC(O)COc3cccc4oc(C(=O)[O-])cc(=O)c34)cccc2o1.[Na+].[Na+] [CROMOLYN SODIUM],pIC50,[7],5.52
same,ED50,[3],6 mg/kg
COc1ccccc1C(=O)n1c(=O)oc2c3ncccc3c(Cl)cc21,Inhibition,[8],16%
same,Inhibition,[9],34%
Clc1cc2ncoc2c2ncccc12,inhibition in vivo at 10 mg/kg,[5],28%
O=C([O-])c1nc2cc(Cl)c3cccnc3c2o1.[Na+],pIC50,[10],6.52
same,Inhibition,[4],51%
O=C(/C=C/c1ccccc1)n1c(=O)oc2c3ncccc3c(Cl)cc21,Inhibition,[8],18%
same,Inhibition,[9],0%
Cn1c(=O)oc2c3ncccc3c(Cl)cc21,ED50,[11],102 mg/kg
same,inhibition in vivo at 125 mg/kg,[12],51%
CCOC(=O)n1c(=O)oc2c3ncccc3c(Cl)cc21,Inhibition,[9],43%
Oc1nc2ccc3cccnc3c2o1,inhibition in vivo at 25 mg/kg,[13],0%
CC(=O)n1c(=O)oc2c3ncccc3ccc21,ED50,[14],10 mg/kg
same,ED50,[15],4 mg/kg
same,Inhibition,[16],<30%
CCOC(=O)Cc1nc2cc(Cl)c3cccnc3c2o1,inhibition in vivo at 10 mg/kg,[4],9%
Oc1nc2cc(Cl)c3cccnc3c2o1,% inhibition,[17],18%
same,inhibition in vivo at 125 mg/kg,[12],14%
COc1ccccc1NC(=O)Oc1cccc2cccnc12,pIC50,[18],5.70
CCOC(=O)c1nc2cc(Cl)c3cccnc3c2o1,pIC50,[10],7.00
same,inhibition in vivo at 10 mg/kg,[4],59%
CC(=O)n1c(=O)oc2c3ncccc3c(Cl)cc21,Inhibition,[9],15%
Clc1cc2nc(C(Cl)(Cl)Cl)oc2c2ncccc12,pIC50,[10],7.52
same,Inhibition,[19],28%
Cc1nc2cc(Cl)c3cccnc3c2o1,pIC50,[10],4.48
same,inhibition in vivo at 10 mg/kg,[5],15%
CN(C)C(=O)n1c(=O)oc2c3ncccc3c(Cl)cc21,Inhibition,[8],0%
